Laboratory results: publication PMC7114156 (Antiviral Research, 2009)
Several values for one entry are separate records, joined by “and”; a condition that tells them apart may be missing. Equal values may be shown once. Entries after “also recorded” stand apart in the source; their conditions may differ. Marks after values point to notes of the source that are not given here.

Experiments:
[1] = Growth of resting B cells, CTG; assay type: cell-based; conditions: human
Procedure, shortened: (§1)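 Primary cells were plated in 96-well plates with serial dilutions of test compound, 3 nM to 100 μM, for 72 h at 37 °C. Read-out was CTG for resting B and CD4 T cells and MTS for PBMC, WI38 and HUVEC. Purity was 90–95% for B cells and 97% for CD4 cells. Activated PBMCs were stimulated with phytohemagglutinin plus IL2.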

[2] = system: W12-20850 cells; test: Growth of W12-20850 cells, MTS; assay type: cell-based, human
Procedure, shortened: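 For the time course, test compound was added at time zero to cells growing in 96-well plates. Growth was followed as rate of MTS reduction over 3 days from day zero, with untreated controls alongside.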

[3] = system: episomal HPV-16 DNA; test: Hybrid capture assay for HPV16 DNA in W12-20850 cells; assay type: cell-based
Procedure, shortened: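 W12-20850 cells seeded at 7.5 × 10^3/well onto compound (100 to 0.001 μM), 4 days at 37 °C, 5% CO2. MTS growth read, then same cells lysed in 0.2N NaOH/1% Igepal. Episomal HPV-16 DNA measured by hybrid capture: 90 °C 6.5 min, 42 °C overnight, anti-digoxigenin HRP, chemiluminescence. HPV DNA/MTS ratio expressed as % of untreated control. Fit to modified Hill equation.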

[4] = system: EBV; test: Lytic replication of EBV induced by sodium butyrate and PMA in P3HR1 cells; assay type: cell-based
[5] = system: MT4 cells; test: Apoptosis assay; assay type: cell-based, human; conditions: MT4, 20 h exposure
Procedure, shortened: (§2)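 Apoptosis read as cytoplasmic histone-associated DNA fragments with a Cell Death Detection ELISA kit. Exposure was 20 h for IM9 and MT4 and 40 h for W12 and U937. A405 was read kinetically at 30 °C, and the rate per hour came from linear regression of the linear portion. A Fas-activating antibody was the positive control.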

[6] = Growth of resting PBMC, MTS; assay type: cell-based; conditions: human, resting PBMCs
[7] = system: U937 cells; test: Apoptosis assay; assay type: cell-based, human; conditions: U937, 40 h exposure
Procedure, shortened: as §2

[8] = system: Vero cells; test: Growth of uninfected Vero cells, MTS; assay type: cell-based, African Green monkey
Procedure, shortened: (§3)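 Cells were plated in 96-well plates in medium holding serial dilutions of test compound, 1 nM to 10 μM, with DMSO ≤1% (v/v) final. Growth was read by MTS after 72 h at 37 °C: 2 h with reagent plus phenazine methosulfate, then A490. K and Imax came from a fit to a modified Hill equation. Vero cells are African Green monkey.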

[9] = system: Caski; test: Growth of Caski; assay type: cell-based, human; conditions: 72 h
Procedure, shortened: (§4)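 Cell lines carrying integrated viral genomes were plated in 96-well plates in medium with test compound. Growth was read by ATP luminescence (CellTiter-Glo) for HEK293 and WI38 VA13, and by MTS reduction (A490 after 2 h at 37 °C) for Namalwa, W12 20861, SiHa, Caski and HeLa. K and Imax came from a fit to a modified Hill equation.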

[10] = system: HKC cells; test: mRNA measurement by RT-qPCR in HKC cells; assay type: cell-based, human; conditions: for Fold increase due to GSK983, ABCD1 mRNA / Fold increase due to GSK983, ABCG1 mRNA / Fold increase due to GSK983, ADAMTS5 mRNA / Fold increase due to GSK983, BIK mRNA / Fold increase due to GSK983, MDM2 mRNA / Fold increase due to GSK983, MGP mRNA / Fold increase due to GSK983, CDKN1A mRNA / Fold increase due to GSK983, CSF2 mRNA / Fold increase due to GSK983, IFI6 mRNA / Fold increase due to GSK983, IFI16 mRNA / Fold increase due to GSK983, MMP1 mRNA / Fold increase due to GSK983, IRF3 mRNA / Fold increase due to GSK983, IRF9 mRNA: HKC cells
[11] = system: Molt4; test: Growth of Molt4, MTS; assay type: cell-based, human
Procedure, shortened: as §3

[12] = system: primary cells; test: Growth of primary cells; assay type: cell-based, human; conditions: at concentrations below 1 μM
[13] = system: Huh7; test: Growth of Huh7, MTS; assay type: cell-based, human
Procedure, shortened: as §3

[14] = Growth of uninfected HFF cells; assay type: cell-based, human; conditions: human, HFF cells (fibroblasts)
[15] = system: HFF cells; test: Growth of uninfected HFF cells; assay type: cell-based, human
[16] = Bone marrow toxicity assay, erythroid progenitors; assay type: cell-based; conditions: human, erythroid bone marrow progenitor cells
[17] = Growth of WI38 fibroblasts, MTS; assay type: cell-based; conditions: human
Procedure, shortened: as §1

[18] = Growth of activated PBMC, MTS; assay type: cell-based; conditions: human, activated PBMCs
Procedure, shortened: as §1

[19] = system: HPV; test: Viral DNA levels in the three HPV-infected cell lines; assay type: cell-based; conditions: read-out: K values, viral DNA levels
[20] = system: HeLa; test: Growth of HeLa; assay type: cell-based, human; conditions: 72 h
Procedure, shortened: as §4

[21] = 10 nM, 24 h, not significantly different from 1
[22] = 100 nM, 24 h, not significantly different from 1
[23] = 100 nM, 48 h, not significantly different from 1

O=C(N[C@@H]1CCCc2c1[nH]c1ccc(Cl)cc21)c1ccccn1 [GSK983, N-[(1R)-6-Chloro-2,3,4,9-tetrahydro-1H-carbazol-1-yl]-2-pyridinecarboxamide]
CC50 at 72 h [1]: > 10000 nM | EC50 ([2]; Homo sapiens, W12-20850, 96 h, read-out: K, Growth, MTS): 11 ± 2 nM | Outcome of growth inhibition over time ([2]; W12, 3 days, rate of MTS reduction): cytostasis | Imax, Growth, MTS ([2]; W12-20850, 4 days): 60% and 60 ± 7% | Imax, Ratio, HPV DNA/MTS ([3]; W12-20850): 90 ± 2% | K, Ratio, HPV DNA/MTS ([3]; W12-20850): 4.9 ± 0.5 nM | EC50 ([3]; read-out: K, DNA, hybrid capture, W12-20850, HPV type 16, 4 days): 4.5 ± 0.3 nM | Susceptibility of lytic replication of EBV ([4]; at concentrations below 1 μM): not susceptible | Inhibition of lytic replication of EBV below 10 μM ([4]; below 10 μM, data not shown): No significant inhibition | Inhibition of lytic replication of EBV ([4]; induced by sodium butyrate and PMA in P3HR1 cells, data not shown): did not inhibit | Apoptosis [5]: induced apoptosis | CC50 at 72 h [6]: 520000 nM | Apoptosis [7]: apoptosis did not occur | Outcome of growth inhibition over time ([8]; data not shown): cytostasis | Imax, uninfected host cell growth, MTS ([8]; data of Fig. 3): 37% | Imax, Growth, MTS ([8]; kidney epithelial, 72 h, 4 titrations): 43 ± 1% | Imax, Growth, MTS ([9]; Caski, HPV16 integrated): 33 ± 1.5% | EC50 ([9]; Homo sapiens, Ca-Ski, read-out: K, Growth, MTS): 32 ± 6 nM | Fold increase due to GSK983, ABCD1 mRNA ([10]; 10 nM, 24 h): 2.0 fold | Fold increase due to GSK983, ABCG1 mRNA ([10]; 10 nM, 24 h): 2.5 fold | Fold increase due to GSK983, ADAMTS5 mRNA ([10]; 10 nM, 24 h): 2.6 fold | Fold increase due to GSK983, BIK mRNA ([10]; 10 nM, 24 h): 2.2 fold | Fold increase due to GSK983, MDM2 mRNA ([10]; 10 nM, 24 h): 2.1 fold | Fold increase due to GSK983, MGP mRNA ([10]; 10 nM, 24 h): 1.9 fold | Fold increase due to GSK983, CDKN1A mRNA [10, 21]: 1.7 ^b fold | Fold increase due to GSK983, CSF2 mRNA [10, 21]: 1 ^b fold | Fold increase due to GSK983, IFI6 mRNA [10, 21]: 1.3 ^b fold | Fold increase due to GSK983, IFI16 mRNA [10, 21]: 2.3 ^b fold | Fold increase due to GSK983, MMP1 mRNA [10, 21]: 5.8 ^b fold | Fold increase due to GSK983, ABCD1 mRNA ([10]; 10 nM, 48 h): 4.5 fold | Fold increase due to GSK983, ABCG1 mRNA ([10]; 10 nM, 48 h): 3.1 fold | Fold increase due to GSK983, ADAMTS5 mRNA ([10]; 10 nM, 48 h): 2.3 fold | Fold increase due to GSK983, BIK mRNA ([10]; 10 nM, 48 h): 1.8 fold | Fold increase due to GSK983, CDKN1A mRNA ([10]; 10 nM, 48 h): 1.6 fold | Fold increase due to GSK983, CSF2 mRNA ([10]; 10 nM, 48 h): 4.1 fold | Fold increase due to GSK983, IFI16 mRNA ([10]; 10 nM, 48 h): 2.7 fold | Fold increase due to GSK983, IRF3 mRNA ([10]; 10 nM, 48 h): 2.4 fold | Fold increase due to GSK983, MDM2 mRNA ([10]; 10 nM, 48 h): 3.2 fold | Fold increase due to GSK983, MGP mRNA ([10]; 10 nM, 48 h): 2.9 fold | Fold increase due to GSK983, MMP1 mRNA ([10]; 10 nM, 48 h): 2.2 fold | Fold increase due to GSK983, IRF9 mRNA ([10]; 10 nM, 48 h, not significantly different from 1): 1.5 ^b fold | Fold increase due to GSK983, ABCD1 mRNA ([10]; 100 nM, 24 h): 2.3 fold | Fold increase due to GSK983, ABCG1 mRNA ([10]; 100 nM, 24 h): 5.0 fold | Fold increase due to GSK983, BIK mRNA ([10]; 100 nM, 24 h): 2.3 fold | Fold increase due to GSK983, CDKN1A mRNA ([10]; 100 nM, 24 h): 1.8 fold | Fold increase due to GSK983, CSF2 mRNA ([10]; 100 nM, 24 h): 2.8 fold | Fold increase due to GSK983, IRF9 mRNA ([10]; 100 nM, 24 h): 1.6 fold | Fold increase due to GSK983, MDM2 mRNA ([10]; 100 nM, 24 h): 2.4 fold | Fold increase due to GSK983, MGP mRNA ([10]; 100 nM, 24 h): 2.0 fold | Fold increase due to GSK983, ADAMTS5 mRNA [10, 22]: 1.3 ^b fold | Fold increase due to GSK983, IFI6 mRNA [10, 22]: 1.1 ^b fold | Fold increase due to GSK983, IRF3 mRNA [10, 22]: 1.1 ^b fold | Fold increase due to GSK983, MMP1 mRNA [10, 22]: 5.2 ^b fold | Fold increase due to GSK983, ABCD1 mRNA ([10]; 100 nM, 48 h): 3.7 fold | Fold increase due to GSK983, ABCG1 mRNA ([10]; 100 nM, 48 h): 4.8 fold | Fold increase due to GSK983, ADAMTS5 mRNA ([10]; 100 nM, 48 h): 7.5 fold | Fold increase due to GSK983, BIK mRNA ([10]; 100 nM, 48 h): 3.7 fold | Fold increase due to GSK983, CDKN1A mRNA ([10]; 100 nM, 48 h): 4.3 fold | Fold increase due to GSK983, CSF2 mRNA ([10]; 100 nM, 48 h): 5.8 fold | Fold increase due to GSK983, MDM2 mRNA ([10]; 100 nM, 48 h): 2.9 fold | Fold increase due to GSK983, MGP mRNA ([10]; 100 nM, 48 h): 3.0 fold | Fold increase due to GSK983, MMP1 mRNA ([10]; 100 nM, 48 h): 5.0 fold | Fold increase due to GSK983, IFI16 mRNA [10, 23]: 0.8 ^b fold | Fold increase due to GSK983, IRF3 mRNA [10, 23]: 0.8 ^b fold | Fold increase due to GSK983, IRF9 mRNA [10, 23]: 1.5 ^b fold | Number of genes of the Pathway Set with significant increases in expression ([10]; primary human keratinocytes, at both 10 and 100 nM, 546 genes): 9 genes | EC50 ([11]; Homo sapiens, MOLT-4, 72 h, read-out: K, growth, MTS): 13 ± 1.3 nM | Imax, Growth, MTS ([11]; Molt4, T lymphoblast, 72 h): 85 ± 2% | Inhibition of growth of primary cell types [12]: None of the primary cell types tested was significantly inhibited; also recorded: does not impact the growth | EC50 ([13]; Homo sapiens, Huh-7, 72 h, read-out: K, growth, MTS): 41 ± 10 nM | Imax, Growth, MTS ([13]; Huh7, liver epithelial, 72 h): 26 ± 1% | CC50 at 72 h [14]: 55000 nM | K, uninfected host cell growth, MTS ([15]; HFF, this experiment (Fig. 2), K ∼ CC50): 35,500 nM | Growth of the uninfected HFF, as measured by MTS ([15]; at concentrations below one micromolar): not inhibited | CC50 [16]: > 10000 nM | CC50 at 72 h [17]: 90000 nM | CC50 at 72 h [18]: 224000 nM | EC50 [19]: 2 to 5 nM | Imax, Growth, MTS ([20]; HPV 18 integrated): 50 ± 0.8% | EC50 ([20]; Homo sapiens, read-out: K, Growth, MTS): 20 ± 2 nM
